According to ChEMBL document CHEMBL3351834, “Jalapinoside, a macrocyclic bisdesmoside from the resin glycosides of Ipomea purga, as a modulator of multidrug resistance in human cancer cells” (J Nat Prod, 2015):
In brackets after ≈: the same amount, converted by molar mass.

Key:
MCF7 [1] = experiment: Cytotoxicity against human MCF7 cells assessed as growth inhibition after 72 hrs by SRB assay in presence of vinblastine; format: functional, cell-based; conditions: MCF7, 72 h
Summary of the method: (§1)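 SRB assay. Log-phase cells, RPMI 1640 + 10% FBS, treated in triplicate with test samples at 0.2−25 μg/mL, 72 h at 37 °C, 5% CO2, static conditions. IC50 (50% inhibition of control growth) read from a semilog plot of concentration (μg/mL) against % growth inhibition. Resistant subline kept in 0.192 μg/mL vinblastine; a vinblastine-free stock also maintained.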

MCF7 [2] = experiment: Cytotoxicity against human MCF7 cells assessed as growth inhibition after 72 hrs by SRB assay; format: functional, cell-based; conditions: MCF7, 72 h; summary of the method: as §1
MCF7 [3] = experiment: Reversal of multidrug-resistance in human MCF7 cells in presence of vinblastine assessed as reduction in vinblastine IC50 at 25 ug/ml relative to IC50 vinblastine alone; format: functional
Summary of the method: (§2)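 Modulation by SRB assay. MCF-7 or MCF-7/Vin cells exposed 72 h to vinblastine (0.000 64−10 μg/mL) with or without glycolipid at 25 or 5 μg/mL (water−DMSO 9:1). Vinblastine IC50 taken from a semilog growth-inhibition plot. Reserpine 5 μg/mL as reference modulator. Reversal fold = IC50 of vinblastine alone ÷ IC50 with test compound.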

MCF7 [4] = experiment: Cytotoxicity against vinblastin-sensitive human MCF7 cells assessed as growth inhibition after 72 hrs by SRB assay; format: functional, cell-based; conditions: MCF7, 72 h; summary of the method: as §1
MCF7 [5] = experiment: Reversal of multidrug-resistance in human MCF7 cells assessed as reduction in vinblastine IC50 at 25 ug/ml relative to IC50 vinblastine alone; format: functional; summary of the method: as §2
MCF7 [6] = experiment: Reversal of multidrug-resistance in vinblastin-sensitive human MCF7 cells assessed as reduction in vinblastine IC50 at 25 ug/ml relative to IC50 vinblastine alone; format: functional; summary of the method: as §2

| Structure (SMILES) | IC50 (MCF7 [1]) | IC50 (MCF7 [2]) | fold change (FC) (MCF7 [3]) | IC50 (MCF7 [4]) | fold change (FC) (MCF7 [5]) | fold change (FC) (MCF7 [6]) |
| --- | --- | --- | --- | --- | --- | --- |
| CC[C@]1(O)C[C@@H]2CN(CCc3c([nH]c4ccccc34)[C@@](C(=O)OC)(c3cc4c(cc3OC)N(C)[C@H]3[C@@](O)(C(=O)OC)[C@H](OC(C)=O)[C@]5(CC)C=CCN6CC[C@]43[C@@H]65)C2)C1 [VINBLASTINE] | 1.22 µg/mL | 1.02 µg/mL (≈ 1.26 µM) | – | – | – | – |
| CCCCCCCCCCCC(=O)O[C@H]1[C@@H](O)[C@@H](C)O[C@@H](O[C@@H]2[C@@H](O[C@@H]3O[C@H](CO)[C@@H](O)[C@H](O)[C@H]3O[C@@H]3O[C@H](C)[C@@H](O)[C@H](OC(=O)[C@@H](C)CC)[C@H]3O)[C@@H](OC(=O)[C@@H](C)CC)[C@H](O[C@H]3[C@@H]4O[C@H]5[C@H](O[C@H](CCC)CCCCCCC[C@H](O[C@@H]6O[C@H](C)[C@@H](O)[C@H](O)[C@H]6O)CC(=O)O[C@H]3[C@H](O)[C@@H](COC(C)=O)O4)O[C@H](C)[C@@H](O)[C@@H]5O)O[C@H]2C)[C@@H]1O | < 0.00064 µg/mL | < 0.00064 µg/mL | >1906.3 | < 0.00064 µg/mL | >1593 | 73.4 |
| COC(=O)[C@H]1[C@H]2C[C@@H]3c4[nH]c5cc(OC)ccc5c4CCN3C[C@H]2C[C@@H](OC(=O)c2cc(OC)c(OC)c(OC)c2)[C@@H]1OC [RESERPINE] | 0.31 µg/mL | 0.037 µg/mL (≈ 0.0608 µM) | – | 0.003 µg/mL (≈ 0.00493 µM) | – | – |
